# Measured values from ChEMBL document CHEMBL2057177, “Analogues of fenarimol are potent inhibitors of Trypanosoma cruzi and are efficacious in a murine model of Chagas disease” (J Med Chem, 2012).
# The source made the active and inactive calls. The rule behind the calls is not given here.
# Key:
# [1] = Elimination half life in Sprague-Dawley rat at 5.2 mg/kg, iv; format: ADME, organism-based; set-up: dose 5.2 mg/kg, route intravenous; conditions: in vivo, read-out: beta t1/2 (converted)
# Outline: (§1)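 Overnight-fasted male Sprague–Dawley rats (272–320 g), n = 2 per route. IV dose given as a 10 min jugular infusion in aqueous solution; oral dose by gavage as aqueous suspension. Arterial blood taken via carotid cannula up to 24 h. Plasma measured by LC-MS after acetonitrile precipitation. Noncompartmental analysis. Blood clearance = plasma clearance divided by in vitro blood/plasma ratio. Bioavailability from mean dose-normalised AUC0–inf, oral versus IV.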
# Trypanosoma cruzi [2] = assay: Antitrypanosomal activity against trypomastigotes of Trypanosoma cruzi Tulahuen infected in Swiss mouse model of chagas disease assessed as decrease in parasite level in blood at 50 mg/kg, po administered 8 day after post infection qd for 10 days; format: functional, organism-based; set-up: dose 50 mg/kg
# [3] = Apparent volume of distribution at steady state in Sprague-Dawley rat at 5.2 mg/kg, iv; format: ADME, organism-based; set-up: dose 5.2 mg/kg, route intravenous; conditions: in vivo, read-out: Vdss(app); outline: as §1
# Trypanosoma cruzi [4] = assay: Antitrypanosomal activity against trypomastigotes of Trypanosoma cruzi Tulahuen infected immunosuppressed Swiss mouse assessed as level of parasite in blood at 20 mg/kg, po administered 8 day after post infection qd for 20 days measured after 3 cycles of immunosuppression; format: functional, organism-based; set-up: dose 20 mg/kg
# Trypanosoma cruzi [5] = assay: Antitrypanosomal activity against trypomastigotes of Trypanosoma cruzi Tulahuen infected immunosuppressed Swiss mouse assessed as level of parasite in blood at 100 mg/kg, po administered 8 day after post infection qd for 20 days measured after 3 cycles of immunosuppression; format: functional, organism-based; set-up: dose 100 mg/kg
# CYP3A4/5 [6] = target: T1, CYP3A4/5 (Homo sapiens, UniProt P08684+P20815); assay: Inhibition of CYP3A4/5 in human liver microsomes; format: ADME, Microsome
# Trypanosoma cruzi [7] = assay: Antitrypanosomal activity against trypomastigotes of Trypanosoma cruzi Tulahuen infected in Swiss mouse model of chagas disease assessed as decrease in parasite level in blood at 50 mg/kg, po administered 8 day after post infection qd for 10 days measured on day 21; format: functional, organism-based; set-up: dose 50 mg/kg
# [8] = Oral bioavailability in Sprague-Dawley rat at 17.6 mg/kg; format: ADME, organism-based; conditions: in vivo; outline: as §1
# Trypanosoma cruzi [9] = assay: Antitrypanosomal activity against trypomastigotes of Trypanosoma cruzi Tulahuen infected in Swiss mouse model of chagas disease assessed as level of parasite in blood at 20 mg/kg, po qd for 20 days measured after 30 day; format: functional, organism-based; set-up: dose 20 mg/kg
# Outline: (§2)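 Female Swiss mice infected ip with Tulahuén parasites; oral gavage dosing in HPMC vehicle, daily from day 8 post-infection. Dosing is followed by 10 days without compound. If blood is then parasite-free, mice receive cyclophosphamide ip 50 mg/kg/day, up to three cycles (4 days on, 3 rest). Parasitemia counted in tail-prick blood by hemocytometer.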
# Trypanosoma cruzi [10] = assay: Antitrypanosomal activity against trypomastigotes of Trypanosoma cruzi Tulahuen expressing the beta- galactosidase gene infected rat L6 cells after 96 hrs; format: functional, organism-based; conditions: L6, 96 h
# Outline: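 Tulahuén trypomastigotes expressing β-galactosidase, maintained by serial passage in L6 cells. L6 cells seeded and left 24 h at 37 °C, 5% CO2, then infected at MOI 3 for 48 h. Compound exposure 96 h, benznidazole control. CPRG with 0.3% Nonidet P-40 added, absorbance at 530 nm after 4−6 h. IC50 taken from % inhibition curve; mean of at least two assays.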
# Trypanosoma cruzi [11] = assay: Antitrypanosomal activity against trypomastigotes of Trypanosoma cruzi Tulahuen infected in Swiss mouse model of chagas disease assessed as decrease in parasite level in blood at 20 mg/kg, po administered 8 day after post infection qd for 20 days; format: functional; set-up: scale not given: the % may be the effect or the level left
# Outline: (§3)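 Female outbred Swiss mice, about 8 weeks old, infected ip with Tulahuén parasites; five mice per group. Daily dosing starts day 8 post-infection. Oral doses given by gavage in HPMC vehicle (0.5% HPMC, 0.4% Tween 80, 0.5% benzyl alcohol); ip doses in PBS with 0.4% Tween 80 and 10% PEG400. Tail-prick blood taken days 8, 9, 12, 14, 16, 19 and 27 post-infection, red cells lysed, and live trypomastigotes counted by hemocytometer. % efficacy = (vehicle mean − treated mean)/vehicle mean × 100. Survival recorded as surviving/infected-and-treated.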
# [12] = Kinetic solubility of the compound at pH 6.5 by nephelometric analysis; format: physicochemical; conditions: buffer, read-out: Kinetic_solubility
# [13] = Blood Clearance in Sprague-Dawley rat at 5.2 mg/kg, iv; format: ADME, organism-based; set-up: dose 5.2 mg/kg, route intravenous; conditions: whole blood; outline: as §1
# Trypanosoma cruzi [14] = assay: Antitrypanosomal activity against trypomastigotes of Trypanosoma cruzi Tulahuen infected immunosuppressed Swiss mouse assessed as level of parasite in blood at 50 mg/kg, po administered after 2 cycles of immunosuppression qd for 10 days; format: functional, organism-based; set-up: dose 50 mg/kg
# [15] = Plasma concentration in Swiss mouse at 20 mg/kg, po after 8 hrs; format: ADME, organism-based; set-up: dose 20 mg/kg, route oral
# Outline: (§4)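 Nonfasted male Swiss outbred mice (23.8–39.9 g), fed throughout. Dosed by oral gavage as solution or suspension in aqueous vehicle. Plasma assayed by LC-MS against blank-plasma standards after acetonitrile precipitation; LLOQ 0.001–0.015 μM.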
# CYP3A4/5 [16] = target: T1, CYP3A4/5; assay: Inhibition of […] in human liver microsomes at 20 uM; format: ADME, Microsome
# Trypanosoma cruzi [17] = assay: Antitrypanosomal activity against trypomastigotes of Trypanosoma cruzi Tulahuen infected in Swiss mouse model of chagas disease assessed as decrease in parasite level in blood at 100 mg/kg, ip administered 8 days after post infection qd for 5 days; format: functional; set-up: scale not given: the % may be the effect or the level left; conditions: route intraperitoneal; outline: as §3
# [18] = Plasma concentration in Swiss mouse at 20 mg/kg, po after 1 hr; format: ADME, organism-based; set-up: dose 20 mg/kg, route oral; outline: as §4
# Trypanosoma cruzi [19] = assay: Antitrypanosomal activity against trypomastigotes of Trypanosoma cruzi Tulahuen infected in Swiss mouse model of chagas disease assessed as increase of host survival at 100 mg/kg, ip administered 8 days after post infection qd for 5 days; format: functional, organism-based; set-up: dose 100 mg/kg; outline: as §3
# Trypanosoma cruzi [20] = assay: Antitrypanosomal activity against trypomastigotes of Trypanosoma cruzi Tulahuen infected in Swiss mouse model of chagas disease assessed as increase of host survival at 2 mg/kg, po administered 8 days after post infection qd for 5 days; format: functional, organism-based; set-up: dose 2 mg/kg; outline: as §3
# Trypanosoma cruzi [21] = assay: Antitrypanosomal activity against trypomastigotes of Trypanosoma cruzi Tulahuen infected in Swiss mouse model of chagas disease assessed as decrease in parasite level in blood at 50 mg/kg, po administered 8 days after post infection qd for 5 days; format: functional; set-up: scale not given: the % may be the effect or the level left; outline: as §3
# [22] = Plasma concentration in Swiss mouse at 50 mg/kg, po after 8 hrs; format: ADME, organism-based; set-up: dose 50 mg/kg, route oral; outline: as §4
# Trypanosoma cruzi [23] = assay: Antitrypanosomal activity against trypomastigotes of Trypanosoma cruzi Tulahuen infected immunosuppressed Swiss mouse assessed as level of parasite in blood at 20 mg/kg, po administered after 2 cycles of immunosuppression qd for 10 days; format: functional, organism-based; set-up: dose 20 mg/kg; outline: as §2
# [24] = Plasma concentration in Swiss mouse at 50 mg/kg, po after 24 hrs; format: ADME, organism-based; set-up: dose 50 mg/kg, route oral; outline: as §4
# [25] = Plasma concentration in Swiss mouse at 50 mg/kg, po after 1 hr; format: ADME, organism-based; set-up: dose 50 mg/kg, route oral; outline: as §4
# Trypanosoma cruzi [26] = assay: Antitrypanosomal activity against trypomastigotes of Trypanosoma cruzi Tulahuen infected in Swiss mouse model of chagas disease assessed as decrease in parasite level in blood at 10 mg/kg, ip administered 8 days after post infection qd for 5 days; format: functional; set-up: scale not given: the % may be the effect or the level left; conditions: route intraperitoneal; outline: as §3
# Trypanosoma cruzi [27] = assay: Antitrypanosomal activity against trypomastigotes of Trypanosoma cruzi Tulahuen infected in Swiss mouse model of chagas disease assessed as decrease in parasite level in blood at 2 mg/kg, po administered 8 days after post infection qd for 5 days; set-up: scale not given: the % may be the effect or the level left
# Trypanosoma cruzi [28] = assay: Antitrypanosomal activity against trypomastigotes of Trypanosoma cruzi Tulahuen infected in Swiss mouse model of chagas disease assessed as increase of host survival at 10 mg/kg, po administered 8 days after post infection qd for 5 days; format: functional, organism-based; set-up: dose 10 mg/kg; outline: as §3
compound,measurement,setting,value
N#Cc1ccc(C(O)(c2ccc(C(F)(F)F)cc2)c2cccnc2)cc1 (racemic),half-life,[1],5.1 h
same,Activity,Trypanosoma cruzi [2],Active
same,Vd,[3],5.7 L/kg
same,Activity,Trypanosoma cruzi [4],Active
same,Activity,Trypanosoma cruzi [5],Active
same,IC50,CYP3A4/5 [6],7600 nM
same,Activity,Trypanosoma cruzi [7],Active
same,bioavailability,[8],68.1%
same,Activity,Trypanosoma cruzi [9],Active
same,IC50,Trypanosoma cruzi [10],12 nM
same,Activity,Trypanosoma cruzi [11],>99%
same,solubility kinetic,[12],6.3 µg/mL
same,clearance,[13],24.4 mL/min/kg
same,Activity,Trypanosoma cruzi [14],inactive
OC(c1ccc(Cl)cc1)(c1cncnc1)c1ccccc1Cl (stereo not given) [FENARIMOL],concentration at 8 h,[15],0.08 µM
same,inhibition at 20 µM,CYP3A4/5 [16],66%
same,IC50,Trypanosoma cruzi [10],350 nM
same,Activity,Trypanosoma cruzi [17],80%
same,concentration at 1 h,[18],2.1 µM
same,Activity,Trypanosoma cruzi [19],Active
CC[C@@H]([C@H](C)O)n1ncn(-c2ccc(N3CCN(c4ccc(OC[C@@H]5CO[C@@](Cn6cncn6)(c6ccc(F)cc6F)C5)cc4)CC3)cc2)c1=O [POSACONAZOLE],Activity,Trypanosoma cruzi [20],Active
same,concentration at 8 h,[15],13.6 µM
same,Activity,Trypanosoma cruzi [21],100%
same,Activity,Trypanosoma cruzi [9],Active
same,concentration at 8 h,[22],11.1 µM
same,inhibition at 20 µM,CYP3A4/5 [16],98%
same,Activity,Trypanosoma cruzi [23],inactive
same,concentration at 24 h,[24],3.8 µM
same,concentration at 1 h,[25],6.4 µM
same,Activity,Trypanosoma cruzi [26],100%
same,Activity,Trypanosoma cruzi [11],>99%
same,Activity,Trypanosoma cruzi [27],100%
same,solubility kinetic,[12],3.1 µg/mL
same,Activity,Trypanosoma cruzi [28],Active
same,concentration at 1 h,[18],6.3 µM
